Assay results reported in ChEMBL document CHEMBL3272012, “5-(Tetradecyloxy)-2-furancarboxylic acid and related hypolipidemic fatty acid-like alkyloxyarylcarboxylic acids” (J Med Chem, 1977).
Values belong to the molecule of their own block, whether it stands above or below them.

Legend:
[1] = test system: Rattus norvegicus; experiment: Hypolipidemic activity in Wistar rat assessed as reduction in plasma cholesterol level at 291 umol/kg/day administered through diet for 4 days; format: functional; conditions: 96 h
Outline: (§1)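 Young male Wistar rats, 170-190 g at start, in groups of six, given compound mixed into Purina Lab Chow ad libitum for 4 or 10 days as stated. Daily dose was calculated from food consumption and body weight. Plasma was taken by cardiac puncture at the end and cholesterol measured by automated procedure. Results are % reduction versus a concurrent untreated control group, with Student's t test.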

[2] = test system: Rattus norvegicus; experiment: Hypolipidemic activity in Wistar rat assessed as reduction in plasma triglyceride level at 291 umol/kg/day administered through diet for 4 days; format: functional; conditions: 96 h
Outline: (§2)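 Young male Wistar rats, 170-190 g initial weight, six per group, fed drug mixed thoroughly into Purina Lab Chow ad libitum for the stated days; daily dose calculated from food consumption and body weight. Bled by cardiac puncture at end; plasma cholesterol and triglycerides by automated procedures, expressed as percent reduction versus simultaneous untreated controls; Student's t test.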

[3] = test system: Rattus norvegicus; experiment: Increase in liver weight in Wistar rat at 291 umol/kg/day administered through diet for 4 days; format: ADME, organism-based; conditions: in vivo, po, 96 h
[4] = test system: Rattus norvegicus; experiment: Hypolipidemic activity in Wistar rat assessed as reduction in plasma cholesterol level at 423 umol/kg/day administered through diet for 4 days; format: functional; conditions: 96 h
Outline: (§3)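 Young male Wistar rats, 170-190 g initial weight, groups of six, given compound mixed thoroughly into Purina Lab Chow ad libitum for 4 or 10 days as stated. Daily dose calculated from food consumption and body weight. Bled by cardiac puncture at end of treatment; plasma cholesterol measured by automated procedure. Expressed as percent reduction versus simultaneous untreated control group; Student's t test.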

[5] = test system: Rattus norvegicus; experiment: Increase in liver weight in Wistar rat at 423 umol/kg/day administered through diet for 4 days; format: ADME, organism-based; conditions: in vivo, po, 96 h
[6] = test system: Rattus norvegicus; experiment: Hypolipidemic activity in Wistar rat assessed as reduction in plasma triglyceride level at 423 umol/kg/day administered through diet for 4 days; format: functional; conditions: 96 h
[7] = test system: Rattus norvegicus; experiment: Increase in liver weight in Wistar rat at 404 umol/kg/day administered through diet for 4 days; format: ADME, organism-based; conditions: in vivo, po, 96 h
[8] = test system: Rattus norvegicus; experiment: Hypolipidemic activity in Wistar rat assessed as reduction in plasma triglyceride level at 85 umol/kg/day administered through diet for 10 days; format: functional; conditions: 240 h
[9] = test system: Rattus norvegicus; experiment: Hypolipidemic activity in Wistar rat assessed as reduction in plasma cholesterol level at 179 umol/kg/day administered through diet for 10 days; format: functional; conditions: 240 h; outline: as §1
[10] = test system: Rattus norvegicus; experiment: Hypolipidemic activity in Wistar rat assessed as reduction in plasma triglyceride level at 402 umol/kg/day administered through diet for 10 days; format: functional; conditions: 240 h
[11] = test system: Rattus norvegicus; experiment: Increase in cholesterol level in Wistar rat liver at 85 umol/kg/day administered through diet for 10 days; format: ADME, organism-based; conditions: in vivo, po, 240 h
[12] = test system: Rattus norvegicus; experiment: Increase in cholesterol level in Wistar rat liver at 179 umol/kg/day administered through diet for 10 days; format: ADME, organism-based; conditions: in vivo, po, 240 h
Outline: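 Male Wistar rats (170-190 g), six per group, given compound by admixture to lab chow ad libitum for 4 or 10 days, dose derived from food intake. Liver cholesterol determined by automated procedure, expressed as mg/g wet tissue, compared with an untreated control group by Student's t test.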

[13] = test system: Rattus norvegicus; experiment: Hypolipidemic activity in Wistar rat assessed as reduction in plasma cholesterol level at 402 umol/kg/day administered through diet for 10 days; format: functional; conditions: 240 h; outline: as §1
[14] = test system: Rattus norvegicus; experiment: Increase in cholesterol level in Wistar rat liver at 402 umol/kg/day administered through diet for 10 days; format: ADME, organism-based; conditions: in vivo, po, 240 h
[15] = test system: Rattus norvegicus; experiment: Increase in liver weight in Wistar rat at 85 umol/kg/day administered through diet for 10 days; format: ADME, organism-based; conditions: in vivo, po, 240 h
[16] = test system: Rattus norvegicus; experiment: Increase in liver weight in Wistar rat at 402 umol/kg/day administered through diet for 10 days; format: ADME, organism-based; conditions: in vivo, po, 240 h
[17] = test system: Rattus norvegicus; experiment: Hypolipidemic activity in Wistar rat assessed as reduction in plasma cholesterol level at 85 umol/kg/day administered through diet for 10 days; format: functional; conditions: 240 h
Outline: (§4)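 Young male Wistar rats (initial weight 170-190 g), groups of six, fed compound mixed into Purina Lab Chow ad libitum for 4 or 10 days; daily dose calculated from food consumption and body weight. Bled by cardiac puncture; plasma cholesterol and triglycerides by automated procedures; percent reduction versus simultaneous untreated controls, Student's t test.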

[18] = test system: Rattus norvegicus; experiment: Increase in liver weight in Wistar rat at 179 umol/kg/day administered through diet for 10 days; format: ADME, organism-based; conditions: in vivo, po, 240 h
[19] = test system: Rattus norvegicus; experiment: Hypolipidemic activity in Wistar rat assessed as reduction in plasma triglyceride level at 179 umol/kg/day administered through diet for 10 days; format: functional; conditions: 240 h; outline: as §4
[20] = test system: Rattus norvegicus; experiment: Increase in liver weight in Wistar rat at 428 umol/kg/day administered through diet for 4 days; format: ADME, organism-based; conditions: in vivo, po, 96 h
[21] = test system: Rattus norvegicus; experiment: Hypolipidemic activity in Wistar rat assessed as reduction in plasma triglyceride level at 417 umol/kg/day administered through diet for 4 days; format: functional; conditions: 96 h
[22] = test system: Rattus norvegicus; experiment: Increase in liver weight in Wistar rat at 417 umol/kg/day administered through diet for 4 days; format: ADME, organism-based; conditions: in vivo, po, 96 h
[23] = test system: Rattus norvegicus; experiment: Hypolipidemic activity in Wistar rat assessed as reduction in plasma cholesterol level at 417 umol/kg/day administered through diet for 4 days; format: functional; conditions: 96 h; outline: as §3
[24] = test system: Rattus norvegicus; experiment: Increase in liver weight in Wistar rat at 332 umol/kg/day administered through diet for 4 days; format: ADME, organism-based; conditions: in vivo, po, 96 h
[25] = test system: Rattus norvegicus; experiment: Hypolipidemic activity in Wistar rat assessed as reduction in plasma cholesterol level at 332 umol/kg/day administered through diet for 4 days; format: functional; conditions: 96 h; outline: as §1
[26] = test system: Rattus norvegicus; experiment: Hypolipidemic activity in Wistar rat assessed as reduction in plasma triglyceride level at 332 umol/kg/day administered through diet for 4 days; format: functional; conditions: 96 h; outline: as §2

Structure (SMILES): CCCCCCCCCCCCCCOc1ccc(C(=O)O)c(OCCCCCCCCCCCCCC)c1
- inhibition in vivo at 291 µmol/kg [1]: 0%
- inhibition in vivo at 291 µmol/kg [2]: 0%
- Activity [3]: 7%

Structure (SMILES): CCCCCCCCCCCCCCOc1ccc(C(=O)CC(=O)OC)cc1
- inhibition in vivo at 85 µmol/kg [8]: 44%
- inhibition in vivo at 179 µmol/kg [9]: 27%
- inhibition in vivo at 402 µmol/kg [10]: 75%
- Activity [11]: 0%
- Activity [12]: 4%
- inhibition in vivo at 402 µmol/kg [13]: 40%
- Activity [14]: 9%
- Activity [15]: 0%
- Activity [16]: 7%
- inhibition in vivo at 85 µmol/kg [17]: 9%
- Activity [18]: 3%
- inhibition in vivo at 179 µmol/kg [19]: 54%

Structure (SMILES): CCCCCCCCCCCCCCOc1ccc(C(=O)OC)c(OC)c1
- inhibition in vivo at 417 µmol/kg [21]: 0%
- Activity [22]: 0%
- inhibition in vivo at 417 µmol/kg [23]: 7%

Structure (SMILES): CCCCCCCCCCCCCCOc1cc(C(=O)OC)cc(C(=O)OC)c1
- Activity [24]: 0%
- inhibition in vivo at 332 µmol/kg [25]: 5%
- inhibition in vivo at 332 µmol/kg [26]: 39%

More lines, main results first:

- Activity [5]: 0%
Structure (SMILES): CCCCCCCCCCCCCCOc1ccc(C(=O)OC)cc1C(=O)OC
- inhibition in vivo at 423 µmol/kg [4]: 7%
- inhibition in vivo at 423 µmol/kg [6]: 10%

- Activity [7]: 6%
Structure (SMILES): CCCCCCCCCCCCCCCCSc1ccc(C(=O)O)cc1

- Activity [20]: 6%
Structure (SMILES): CCCCCCCCCCCCCCSc1ccc(C(=O)O)cc1
